“Also recorded” adds a separate entry of the source.
Tests used:
[1] = Study 3 retinol and α-retinol in liver, kidney and serum after the final dose; format: in vivo, rat; conditions: for Liver αR: 3.5 µmol/day for 21 days, n 5
[2] = given intraperitoneally; cited from earlier work
[3] = Study 3 toxicity study: serum chemistry panel and liver histology; format: in vivo, rat; conditions: 3.5 µmol/d for 21 d; for Hepatotoxicity: rats killed 1, 8 and 15 d after the last dose
[4] = Study 2 interaction study: graded αR with 70 nmol ROH/d, serum and liver; format: in vivo, rat; conditions: for Liver αR / Total dose liver retention: 3 weeks
How it was run: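 Each received oral daily 70 nmol reference retinoid plus 0, 17.5, 35 or 70 nmol test retinoid (as acetate) in 100 µl cottonseed oil. Rats were killed after 3 weeks. Serum and saponified liver were run on isocratic C18 HPLC-UV in acetonitrile:water 87.5:12.5 with 10 mM ammonium acetate. ANOVA; means (SD).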

[5] = cited from earlier work; for Estimates of bioactivity in rats, that of ROH: ref estimates of the 1950's
[6] = Study 1 tissue and serum ROH, αR and DR by HPLC; format: in vivo, rat; conditions: for Lung ROH concentration / Spleen ROH concentration: rats, 50 nmol/d oral, 5 weeks, mean, n 10
[7] = Study 1 growth assay; format: in vivo, rat; conditions: for Bioactivity compared with retinol: from body weights and area-under-the-response curves, equimolar 50 nmol/d; for Area-under-the growth curve, difference from control / Final body weight / Area-under-the growth curve / Bioactivity from area-under-the growth curve, % of retinol / Bioactivity from final body weight, % of retinol: rats, 50 nmol/d for 5 weeks; for Final body weight / Area-under-the growth curve: mean, n 10; for Area-under-the growth curve: trapezoidal; for Bioactivity from area-under-the growth curve, % of retinol: control subtracted, relative to retinol group; for Bioactivity from final body weight, % of retinol: difference from control relative to retinol group
How it was run: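 Weanling (21-d) male Sprague Dawley rats (n 40) were fed a vitamin A-deficient diet and weighed daily. At week 9 they were split into four weight-matched groups (n 10) and given 50 nmol/d oral retinoid acetate in 100 µl cottonseed oil, or vehicle alone. Rats were killed 5 weeks after dosing began. Body-weight AUC was by trapezoidal approximation, and bioactivity from ending weights versus the retinol group. ANOVA; means (SD).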

[8] = system: apo-RBP; conditions: cited from earlier work
[9] = in vitro and in vivo models; cited from earlier work
[10] = high doses given to dams; not to the extent of retinoic acid alone; cited from earlier work
[11] = system: RARα; conditions: cited from earlier work
[12] = system: RARβ; conditions: cited from earlier work
[13] = system: RARγ; conditions: cited from earlier work
[14] = rats maintained on DR; cited from earlier work
[15] = system: retinol transporter; conditions: cited from earlier work

CC(=O)OC/C=C(C)/C=C/C=C(C)/C=C/C1C(C)=CCCC1(C)C (stereo not drawn) [α-retinyl acetate]
Liver αR ([1]; day 1 after final dose): 2300 nmol/g | Liver αR ([1]; day 8 after final dose): 1750 nmol/g | Liver αR ([1]; day 15 after final dose): 1770 nmol/g | Growth of hamsters [2]: sustains growth of hamsters | Hepatotoxicity [3]: No hepatic toxicity was observed; also recorded: No hepatotoxicity was noted

CC1=CCCC(C)(C)C1/C=C/C(C)=C/C=C/C(C)=C/CO (stereo not drawn) [α-Retinol, α-retinol]
Liver αR ([4]; 17.5 nmol αR/d + 70 nmol ROH/d): 262 (SD 34) nmol/liver | Total dose liver retention ([4]; 17.5 nmol αR/d + 70 nmol ROH/d): 71.3% | Liver αR ([4]; 35 nmol αR/d + 70 nmol ROH/d): 449 (SD 23) nmol/liver | Total dose liver retention ([4]; 35 nmol αR/d + 70 nmol ROH/d): 61.1% | Liver αR ([4]; 70 nmol αR/d + 70 nmol ROH/d): 893 (SD 138) nmol/liver | Total dose liver retention ([4]; 70 nmol αR/d + 70 nmol ROH/d): 60.7% | Serum αR ([4]; study 2, 17.5-70 nmol αR/d + 70 nmol ROH/d): undetectable | Cumulative αR doses recovered in the liver ([4]; study 2, with 70 nmol ROH/d): 61–71% | Activity relative to retinol (ROH), growth-promoting activity in rats [5]: 2.1% | Bioactivity [5]: 2.6% | Biopotency versus US Pharmacopeia Vitamin A Reference Standard ([5]; rat growth and liver storage bioassays): approximately 2% | Estimates of bioactivity in rats, that of ROH [5]: 2% | Biopotency of all-trans-retinyl acetate ([5]; ref previous reports): 2% | Lung ROH concentration [6]: not detected | Spleen ROH concentration [6]: not detected | Cumulative αR doses recovered in the liver ([6]; study 1, ROH not made available): 0.3% | Serum ROH concentration ([6]; study 1, rats fed 50 nmol/d): ≤ 0.10 µmol/L | Growth rate relative to ROH ([7]; classic growth assay, 50 nmol/d): about 50% | Bioactivity compared with retinol [7]: 40–50% | Area-under-the growth curve, difference from control [7]: 298 | Final body weight [7]: 508 g | Area-under-the growth curve [7]: 1165 g·days | α-Retinyl esters circulating in the blood, share of total retinol ([1]; at αR concentrations >1.7 µmol/g liver): > 10% | Binding in vitro with apo-RBP [8]: failed to bind | Induction of signs of hypervitaminosis A [9]: very effective at inducing signs of hypervitaminosis A | Toxicity compared with control rats [3]: No toxicity was evident | Hepatotoxicity [3]: no hepatotoxicity occurred | Stellate cell hypertrophy ([3]; liver sections, hematoxylin and eosin): No stellate cell hypertrophy was detected

CC(=O)OC/C=C(C)/C=C/C=C(C)/C=C/C1=C(C)C=CCC1(C)C [3,4-didehydroretinyl acetate]
Terata in fetuses [10]: caused terata in fetuses

CC1=C(/C=C/C(C)=C/C=C/C(C)=C/C(=O)O)C(C)(C)CC=C1 [3,4-Didehydroretinoic acid]
Affinity for RARα [11]: same affinity as retinoic acid | Affinity for RARβ [12]: same affinity as retinoic acid | Affinity for RARγ [13]: same affinity as retinoic acid

CC1=C(/C=C/C(C)=C/C=C/C(C)=C/CO)C(C)(C)CCC1 [Retinol, retinol, reference compound]
Kidney ROH relative to liver ROH ([6]; study 1): 7 times | Liver reserves, times less than deficiency cut-off (<70 nmol ROH/g liver) ([6]; study 1, ROH group): 14 times | Area-under-the growth curve, difference from control [7]: 787 | Bioactivity from area-under-the growth curve, % of retinol [7]: 100% | Bioactivity from final body weight, % of retinol [7]: 100% | Final body weight [7]: 546 g | Area-under-the growth curve [7]: 1654 g·days

CC1=C(/C=C/C(C)=C/C=C/C(C)=C/CO)C(C)(C)CC=C1 [3,4-Didehydroretinol, 3,4-didehydroretinol]
Biological activity compared with ROH [5]: 40% | Estimates of bioactivity in rats, that of ROH [5]: 40% | Lung ROH concentration [6]: not detected | Spleen ROH concentration [6]: not detected | Serum DR in DR-dosed rats, times less than serum ROH in ROH-dosed rats ([6]; study 1): 2.6 times | Bioactivity compared with retinol [7]: 120–130% | Area-under-the growth curve, difference from control [7]: 1000 | Bioactivity from area-under-the growth curve, % of retinol [7]: 127% | Bioactivity from final body weight, % of retinol [7]: 119% | Final body weight [7]: 560 g | Area-under-the growth curve [7]: 1867 g·days | Retina integrity [14]: normal retina integrity | Rate of carriage by the retinol transporter from the intestine [15]: at the same rate as ROH

CC(=O)OC/C=C(C)/C=C/C=C(C)/C=C/C1=C(C)CCCC1(C)C [retinyl acetate, reference compound]
Terata in fetuses [10]: caused terata in fetuses
